Measurements published in ChEMBL document CHEMBL2331542, “Synthesis and in vitro antibacterial activity of quinolone/naphthyridone derivatives containing 3-alkoxyimino-4-(methyl)aminopiperidine scaffolds” (2013).
Values after ≈ are worked out from the molar mass of the structure shown.

What was measured:
Type in all cases: functional
Klebsiella pneumoniae [1] = assay: Antibacterial activity against extended-spectrum beta-lactamase-producing Klebsiella pneumoniae isolate 12-1
Method in brief: (§1)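 MIC determined in vitro by a standard technique and defined as the lowest compound concentration giving complete inhibition of bacterial growth. The Gram-positive and Gram-negative panels were tested alongside gemifloxacin, levofloxacin and ciprofloxacin reference drugs.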

Staphylococcus aureus [2] = assay: Antibacterial activity against Staphylococcus aureus […]; method in brief: as §1
Escherichia coli [3] = assay: Antibacterial activity against extended-spectrum beta-lactamase-producing Escherichia coli isolate 12-2; method in brief: as §1
Klebsiella pneumoniae [4] = assay: Antibacterial activity against Klebsiella pneumoniae isolate 12-1; method in brief: as §1
Escherichia coli [5] = assay: Antibacterial activity against Escherichia coli isolate 12-4; method in brief: as §1
Staphylococcus aureus [6] = assay: Antibacterial activity against methicillin-resistant Staphylococcus aureus isolate 12-3
Method in brief: (§2)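 MIC determined in vitro by standard techniques, defined as the lowest compound concentration giving complete inhibition of bacterial growth. Gemifloxacin, levofloxacin and ciprofloxacin were tested alongside as reference drugs.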

[7] = test system: Staphylococcus epidermidis; assay: Antibacterial activity against methicillin-sensitive Staphylococcus epidermidis isolate 12-2; method in brief: as §1
Escherichia coli [8] = assay: Antibacterial activity against extended-spectrum beta-lactamase-producing Escherichia coli isolate 12-1; method in brief: as §1
Staphylococcus aureus [9] = assay: Antibacterial activity against methicillin-resistant Staphylococcus aureus isolate 12-13; method in brief: as §2
[10] = test system: Staphylococcus epidermidis; assay: Antibacterial activity against methicillin-sensitive Staphylococcus epidermidis isolate 12-1; method in brief: as §1
Staphylococcus aureus [11] = assay: Antibacterial activity against methicillin-sensitive Staphylococcus aureus isolate 12-7; method in brief: as §1
[12] = test system: Staphylococcus epidermidis; assay: Antibacterial activity against methicillin-resistant Staphylococcus epidermidis isolate 12-5; method in brief: as §2
Staphylococcus aureus [13] = assay: Antibacterial activity against methicillin-resistant Staphylococcus aureus isolate 12-15; method in brief: as §2
[14] = test system: Staphylococcus epidermidis; assay: Antibacterial activity against methicillin-sensitive Staphylococcus epidermidis isolate 12-3; method in brief: as §1
Escherichia coli [15] = assay: Antibacterial activity against extended-spectrum beta-lactamase-producing Escherichia coli isolate 12-4; method in brief: as §1
Streptococcus pneumoniae [16] = assay: Antibacterial activity against Streptococcus pneumoniae isolate 12-5; method in brief: as §1
Escherichia coli [17] = assay: Antibacterial activity against Escherichia coli isolate 12-1; method in brief: as §1
Pseudomonas aeruginosa [18] = assay: Antibacterial activity against Pseudomonas aeruginosa isolate 12-2; method in brief: as §1
Klebsiella pneumoniae [19] = assay: Antibacterial activity against Klebsiella pneumoniae isolate 12-2; method in brief: as §1
[20] = test system: Staphylococcus epidermidis; assay: Antibacterial activity against methicillin-resistant Staphylococcus epidermidis isolate 12-33; method in brief: as §2
Escherichia coli [21] = assay: Antibacterial activity against Escherichia coli isolate 12-5; method in brief: as §1
Pseudomonas aeruginosa [22] = assay: Antibacterial activity against Pseudomonas aeruginosa ATCC 27853; method in brief: as §1
Klebsiella pneumoniae [23] = assay: Antibacterial activity against Klebsiella pneumoniae isolate 12-4; method in brief: as §1
Escherichia coli [24] = assay: Antibacterial activity against Escherichia coli ATCC 25922; method in brief: as §1
Streptococcus pneumoniae [25] = assay: Antibacterial activity against Streptococcus pneumoniae isolate 12-2; method in brief: as §1
Pseudomonas aeruginosa [26] = assay: Antibacterial activity against Pseudomonas aeruginosa isolate 12-1; method in brief: as §1
Staphylococcus aureus [27] = assay: Antibacterial activity against methicillin-sensitive Staphylococcus aureus isolate 12-10; method in brief: as §1
[28] = test system: Staphylococcus epidermidis; assay: Antibacterial activity against methicillin-resistant Staphylococcus epidermidis isolate 12-35; method in brief: as §2
Staphylococcus aureus [29] = assay: Antibacterial activity against methicillin-sensitive Staphylococcus aureus isolate 12-6; method in brief: as §1
Klebsiella pneumoniae [30] = assay: Antibacterial activity against extended-spectrum beta-lactamase-producing Klebsiella pneumoniae isolate 12-2; method in brief: as §1
Klebsiella pneumoniae [31] = assay: Antibacterial activity against extended-spectrum beta-lactamase-producing Klebsiella pneumoniae isolate 12-4; method in brief: as §1

Structure (SMILES)	MIC (Klebsiella pneumoniae [1]) [µg/mL]	MIC (Staphylococcus aureus [2]) [µg/mL]	MIC (Escherichia coli [3]) [µg/mL]	MIC (Klebsiella pneumoniae [4]) [µg/mL]	MIC (Escherichia coli [5]) [µg/mL]	MIC (Staphylococcus aureus [6]) [µg/mL]	MIC [7] [µg/mL]	MIC (Escherichia coli [8]) [µg/mL]	MIC (Staphylococcus aureus [9]) [µg/mL]	MIC [10] [µg/mL]	MIC (Staphylococcus aureus [11]) [µg/mL]	MIC [12] [µg/mL]	MIC (Staphylococcus aureus [13]) [µg/mL]	MIC [14] [µg/mL]	MIC (Escherichia coli [15]) [µg/mL]	MIC (Streptococcus pneumoniae [16]) [µg/mL]	MIC (Escherichia coli [17]) [µg/mL]	MIC (Pseudomonas aeruginosa [18]) [µg/mL]	MIC (Klebsiella pneumoniae [19]) [µg/mL]	MIC [20] [µg/mL]	other results
CNC1CCN(c2c(F)cc3c(=O)c(C(=O)O)cn(C4CC4)c3c2F)C/C1=N\OC (configuration not stated)	8 (≈ 19 µM)	0.25 (≈ 0.595 µM)	> 128	0.5 (≈ 1.19 µM)	> 128	0.06 (≈ 0.143 µM)	0.5 (≈ 1.19 µM)	> 128	0.06 (≈ 0.143 µM)	0.25 (≈ 0.595 µM)	0.06 (≈ 0.143 µM)	0.015 (≈ 0.0357 µM)	0.06 (≈ 0.143 µM)	0.25 (≈ 0.595 µM)	128 (≈ 304 µM)	0.06 (≈ 0.143 µM)	2 (≈ 4.76 µM)	8 (≈ 19 µM)	0.5 (≈ 1.19 µM)	< 0.008	MIC (Escherichia coli [21]): > 128 µg/mL; MIC (Pseudomonas aeruginosa [22]): 4 µg/mL (≈ 9.51 µM); MIC (Klebsiella pneumoniae [23]): 0.5 µg/mL (≈ 1.19 µM); MIC (Escherichia coli [24]): 0.03 µg/mL (≈ 0.0714 µM); MIC (Streptococcus pneumoniae [25]): 0.06 µg/mL (≈ 0.143 µM); MIC (Pseudomonas aeruginosa [26]): 8 µg/mL (≈ 19 µM); MIC (Staphylococcus aureus [27]): 0.03 µg/mL (≈ 0.0714 µM); MIC [28]: 0.015 µg/mL (≈ 0.0357 µM); MIC (Staphylococcus aureus [29]): 0.03 µg/mL (≈ 0.0714 µM); MIC (Klebsiella pneumoniae [30]): 8 µg/mL (≈ 19 µM); MIC (Klebsiella pneumoniae [31]): 0.5 µg/mL (≈ 1.19 µM)
CNC1CCN(c2nc3c(cc2F)c(=O)c(C(=O)O)cn3-c2ccc(F)cc2F)C/C1=N\OC (configuration not stated)	64 (≈ 135 µM)	0.125 (≈ 0.263 µM)	> 128	1 (≈ 2.1 µM)	> 128	0.03 (≈ 0.0631 µM)	0.5 (≈ 1.05 µM)	> 128	0.03 (≈ 0.0631 µM)	0.125 (≈ 0.263 µM)	0.06 (≈ 0.126 µM)	0.015 (≈ 0.0316 µM)	0.03 (≈ 0.0631 µM)	0.125 (≈ 0.263 µM)	32 (≈ 67.3 µM)	0.06 (≈ 0.126 µM)	8 (≈ 16.8 µM)	8 (≈ 16.8 µM)	1 (≈ 2.1 µM)	0.015 (≈ 0.0316 µM)	MIC (Escherichia coli [21]): > 128 µg/mL; MIC (Pseudomonas aeruginosa [22]): 8 µg/mL (≈ 16.8 µM); MIC (Klebsiella pneumoniae [23]): 1 µg/mL (≈ 2.1 µM); MIC (Escherichia coli [24]): 0.125 µg/mL (≈ 0.263 µM); MIC (Streptococcus pneumoniae [25]): 0.06 µg/mL (≈ 0.126 µM); MIC (Pseudomonas aeruginosa [26]): 4 µg/mL (≈ 8.41 µM); MIC (Staphylococcus aureus [27]): 0.03 µg/mL (≈ 0.0631 µM); MIC [28]: 0.015 µg/mL (≈ 0.0316 µM); MIC (Staphylococcus aureus [29]): 0.03 µg/mL (≈ 0.0631 µM); MIC (Klebsiella pneumoniae [30]): 32 µg/mL (≈ 67.3 µM); MIC (Klebsiella pneumoniae [31]): 1 µg/mL (≈ 2.1 µM)
